Drawing on ChEMBL document CHEMBL4513216, “Probing the Open Global Health Chemical Diversity Library for Multistage-Active Starting Points for Next-Generation Antimalarials” (ACS Infect Dis, 2020), this text covers cytotoxicity for 71 molecules.

The data set can be described thus: Toxicity liver stage against HepG2, at 10uM. The data set is classed as cell-based. More on the design: test concentration 10 uM, cell line HepG2-A16-CD81EGFP. Conditions: human, HepG2-A16-CD81EGFP cells; read-out: INHIBITION
The method in brief: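 Uninfected HepG2-A16-CD81EGFP cells, 3 × 10^3 per well, 1536-well, plated on prespotted compound at 10 μM final, parasite-free screening media added to match infected plates; puromycin 10 μM positive, DMSO 0.5% negative; run in parallel with 48 h PbLuc assay at 37 °C, 5% CO2; viability by CellTiter-Glo luminescence, normalized to controls.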
With `CC(C)(O)c1cc(CC2(NCc3ccccc3Cl)COC2)no1`, the cytotoxicity at 10 µM came to 2.63%.

For `CCCC(O)CN1CCC(=O)N(CCOC)Cc2ccccc21` (stereo unspecified), the cytotoxicity at 10 µM stood at 3.23%.

In the case of `Nc1cccnc1N1CCC(c2ccccc2)CC1`, the cytotoxicity at 10 µM is -5.2%.

Regarding `COC(=O)CCn1ccc(=O)c2cc(F)ccc21`, the cytotoxicity at 10 µM stood at 0.409%.

In the case of `O=C(CC1NC(N2CCc3ccccc32)=NC1=O)Nc1ccccc1` (stereo unspecified), the cytotoxicity at 10 µM was -1.3%.

For the molecule `O=S(=O)(NCCNc1cc(-n2cccc2)ncn1)c1cccs1`, the cytotoxicity at 10 µM was -0.582%.

As for `CC(C)CCN1C2(CCN(C(=O)C3(C)CC3)C2)c2ccccc2S1(=O)=O` (stereo unspecified), the cytotoxicity at 10 µM was -7.42%.

For `COCCNC(=O)c1cc2c(s1)CCN2S(C)(=O)=O`, the cytotoxicity at 10 µM was -5.05%.

Consider `O=C(NCC1CC1)C1=NOC2(CCN(Cc3ccc4c(c3)OCO4)C2)C1` (stereo unspecified), for which the cytotoxicity at 10 µM is -12.1%.

As to `CN1C(=O)C(c2cccnc2)CC12CCN(C(=O)c1cccn1C)CC2` (stereo unspecified), the cytotoxicity at 10 µM is -16.4%.

With `CC(=O)Nc1ncc(S(=O)(=O)Nc2ccc(F)cc2F)s1`, the cytotoxicity at 10 µM is 11.1%.

Regarding `O=C(NCc1ccccc1)c1nnc2ccc(N3CCOCC3)cc2n1`, the cytotoxicity at 10 µM was determined as 11.2%.

Regarding `CNC(=O)CCc1cc(C2CCCN2S(C)(=O)=O)nc(C)n1` (stereo unspecified), the cytotoxicity at 10 µM is -0.0612%.

Turning to `Cc1ccccc1S(=O)(=O)N[C@@H]1CC[C@@H](N2CCNC(=O)C2)[C@@H]1O`, the cytotoxicity at 10 µM was found to be 4.29%.

For `CCC1CCCCN1C(=O)Cn1nc(-c2ccc(C)s2)cc(N)c1=O` (stereo unspecified), the cytotoxicity at 10 µM was determined as 2.64%.

As for `CNC(=O)c1cn[nH]c1C1CCN(Cc2cccc(C)c2OC)C1` (stereo unspecified), the cytotoxicity at 10 µM is -23.6%.

Consider `Cc1ccnc(C2(C)CCCN2C(=O)c2cnccn2)n1` (stereo unspecified), for which the cytotoxicity at 10 µM is -34%.

Consider `Cc1cc(C2CCCCCN2Cc2cn(C)nc2C)no1` (stereo unspecified), for which the cytotoxicity at 10 µM is -20.4%.

Take `Nc1cc(-c2cccs2)nn(CC(=O)NCC2CCCCC2)c1=O`: the cytotoxicity at 10 µM was -3.09%.

With `Fc1ccc(CN2CCCC(c3nccnc3-n3ccnc3)C2)cc1` (stereo unspecified), the cytotoxicity at 10 µM is -20.4%.

For the molecule `Cn1cccc1CN1CCc2c(nc(-c3ccccn3)[nH]c2=O)C1`, the cytotoxicity at 10 µM was -10%.

For the molecule `CN(Cc1nnc(C2CC2)o1)Cc1ccccc1-c1ccccc1`, the cytotoxicity at 10 µM worked out at 4.59%.

Regarding `Cc1noc(CNC(=O)NCC2(C)CCCc3ccccc32)n1` (stereo unspecified), the cytotoxicity at 10 µM is -1.17%.

As to `CCC(C)N(C)C(=O)Nc1ccc(N2CCSCC2)cc1C` (stereo unspecified), the cytotoxicity at 10 µM is -12.5%.

With `Cc1sc(-c2ccco2)nc1C(=O)N(CC1CCOC1)C1CC1` (stereo unspecified), the cytotoxicity at 10 µM amounted to 0.714%.

As for `Cc1nc(-c2ccco2)ccc1C(=O)NCCC(=O)N1CCCCC1`, the cytotoxicity at 10 µM is -1.33%.

Take `O=C(NCCCN1CCC(OC2CCCCC2)CC1)C1CCCC1`: the cytotoxicity at 10 µM was 2.24%.

`CS(=O)(=O)CCSC1CCN(c2ccccc2F)C1=O` (stereo unspecified): the cytotoxicity at 10 µM was -7.68%.

For the molecule `O=C(C1SCCc2sccc21)N1CC(O)C1` (stereo unspecified), the cytotoxicity at 10 µM came out at 9.22%.

As to `c1nc(N2CCCCC2Cn2cncn2)c2sccc2n1` (stereo unspecified), the cytotoxicity at 10 µM turned out to be 9.43%.

With `Cc1cc(NS(=O)(=O)c2cccs2)ccc1-n1cccc1C(=O)O`, the cytotoxicity at 10 µM was -2.68%.

Take `CCCN(C)C(=O)c1cc(Br)cc(S(=O)(=O)N2CCOCC2)c1F`: the cytotoxicity at 10 µM was 6.83%.

Take `CC(C)OC(=O)CCNC(=O)Nc1cccc2ncccc12`: the cytotoxicity at 10 µM turned out to be 1.03%.

For `COc1ccccc1N1CCC(CNS(=O)(=O)c2cccs2)C1` (stereo unspecified), the cytotoxicity at 10 µM was determined as 5.66%.

Regarding `CC1CN(C)CCN1C(=O)Nc1nc(-c2ccc[nH]2)cs1` (stereo unspecified), the cytotoxicity at 10 µM was -1.94%.

In the case of `CCC(O)CN1CCN(C(=O)Cc2c(C)nc(C)[nH]c2=O)CC1` (stereo unspecified), the cytotoxicity at 10 µM was -19.3%.

As for `COc1ccc(-c2nc(C3(NC(=O)OC(C)(C)C)CCC3)no2)cn1`, the cytotoxicity at 10 µM is 12.5%.

As for `CCC(O)CN1CCN(C(=O)c2ccnc(N(C)C)c2)CC1` (stereo unspecified), the cytotoxicity at 10 µM is -7.87%.

Regarding `CC(=O)N1CC[C@@H]2O[C@@H](COCc3csc(C)n3)CC[C@@H]21`, the cytotoxicity at 10 µM is -71.7%.

In the case of `Cc1noc([C@H]2C[C@H]3OCC[C@H]3N(Cc3ccncc3)C2)n1`, the cytotoxicity at 10 µM was -74.7%.

Consider `CNC(=O)[C@@]12CCO[C@@H]1CCN(S(=O)(=O)c1ccccc1C)C2`, for which the cytotoxicity at 10 µM was -72.8%.

On to `CC(=O)N1CCC2(CCN(C(=O)c3ccc(F)c(C(F)(F)F)c3)CC2)C1`, for which the cytotoxicity at 10 µM is -80.4%.

Consider `c1cnc(OCc2nnc3n2CCN(CC2CCOCC2)C3)nc1`, for which the cytotoxicity at 10 µM is 4.95%.

For the molecule `Cc1ccc(N2CCC3(CCN(C(=O)c4ccsc4)CC3)C2)nn1`, the cytotoxicity at 10 µM amounted to 4%.

Consider `CNC(=O)CC1CC2(CCN(S(C)(=O)=O)CC2)c2ccccc21` (stereo unspecified), for which the cytotoxicity at 10 µM was found to be 5.75%.

As to `CCn1ccnc1C1CCN(C(=O)C(O)c2ccc(Cl)cc2)CC1` (stereo unspecified), the cytotoxicity at 10 µM is -0.65%.

Take `CNCC(=O)N1CCCC1c1nc(C(C)C)no1` (stereo unspecified): the cytotoxicity at 10 µM was 0.983%.

For `CCN(CCN1CCCCCC1)C(=O)COc1cccnc1`, the cytotoxicity at 10 µM came to 12.6%.

Consider `CCCN1CCC(CC(=O)N(C)C(C)c2cncs2)CC1` (stereo unspecified), for which the cytotoxicity at 10 µM was determined as 2.62%.

Take `CCCc1cc(C(=O)N(Cc2cccnc2)Cc2cccnc2)[nH]n1`: the cytotoxicity at 10 µM is -5.79%.

As to `Cc1cccnc1CNC(=O)CC1C(=O)NCCN1CC(C)(C)C` (stereo unspecified), the cytotoxicity at 10 µM came out at 5.48%.

As to `CN(C)C(C(=O)NCC1(N(C)C)CCOCC1)c1ccccc1F` (stereo unspecified), the cytotoxicity at 10 µM was 2.2%.

For the molecule `CCn1nc(C)cc1C(=O)NCc1nc(C)cc(C)n1`, the cytotoxicity at 10 µM is -0.745%.

In the case of `Cc1noc(C2CCCCN2C(=O)C2CCN(C(C)C)CC2)n1` (stereo unspecified), the cytotoxicity at 10 µM is -4.62%.

Take `Cc1nc(CN2CCN(C(=O)C(c3ccccc3C)N(C)C)CC2)no1` (stereo unspecified): the cytotoxicity at 10 µM turned out to be 1.06%.

As for `O=C1NCC2(CCCN(C(=O)c3c[nH]nc3-c3cccs3)C2)O1` (stereo unspecified), the cytotoxicity at 10 µM stood at 8.32%.

For the molecule `CCn1ncc(C(=O)N2CCCN(CCCc3ccccc3)CC2)c1C`, the cytotoxicity at 10 µM is -2.62%.

Take `O=C1OCCN1CCNC(=O)C1(N2CCCCC2)Cc2ccccc2C1`: the cytotoxicity at 10 µM was -6.77%.

As to `CC(C)n1cnnc1CN(C)CC1CCOC1` (stereo unspecified), the cytotoxicity at 10 µM was found to be 11.3%.

Turning to `CCCc1cc(C(=O)N2C[C@H]3CC=C(C)C[C@H]3C2)ccn1`, the cytotoxicity at 10 µM came out at 0.782%.

With `CN(C(=O)CSc1ccccn1)C1CCCN(CCc2ccccc2)C1` (stereo unspecified), the cytotoxicity at 10 µM was -4.46%.

With `Cc1nccnc1-n1c(COCC(=O)O)nc2c(C)cccc21`, the cytotoxicity at 10 µM is -6.29%.

For the molecule `CNC(=O)c1cccc(CNC(=O)C2CC(=O)N(CCN(C)C)C2)c1` (stereo unspecified), the cytotoxicity at 10 µM was determined as 1.01%.

As for `O=C(Nc1ccc(CCN2CCOCC2)cc1)C1CC1`, the cytotoxicity at 10 µM was -10.9%.

Take `CN(C)c1ncc(-c2ccc(C(N)=O)cc2)c(C2CCNC2)n1` (stereo unspecified): the cytotoxicity at 10 µM was -0.892%.

`Cc1nc(CN2CCc3ncnc(-c4ccccc4)c3CC2)cs1`: the cytotoxicity at 10 µM is -81.1%.

Take `CN(C)CCN1CCOCC12CCN(C(=O)C1CC1)CC2`: the cytotoxicity at 10 µM is -7.45%.

In the case of `CC(=O)N1CC(=O)N(c2ccccc2)CC12CCN(Cc1cccs1)C2` (stereo unspecified), the cytotoxicity at 10 µM is -11.1%.

For the molecule `CN(C)C[C@]12COC[C@H]1CN(C(=O)CCc1ccccc1)C2`, the cytotoxicity at 10 µM is -1.89%.

As to `O=C(NC[C@]12COC[C@H]1CN(Cc1ccncc1)C2)c1ccno1`, the cytotoxicity at 10 µM is -72.1%.

With `Cc1cc(CN2CC[C@H]3OCC[C@@]3(C(=O)NC(C)C)C2)no1`, the cytotoxicity at 10 µM is 5.86%.
